Compound activity (PubChem BioAssay)
Cl transport mod = KCC2 cotransporter modulators, thallium flux, primary screen, cell-based, HEK293 KCC2, FluoZin-2 fluorescence, MLSMR; Solute carrier family 12 member 5 (Homo sapiens), Q9H2X9; 190,000 compounds, 2.2% hits; KCC2 cells, thallium flux FluoZin-2 fluorescence; B-score of Tl+ flux slope (higher = more flux/activation; lower = inhibition) at 10 µM;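 active = thallium flux slope and its plate-corrected score both differing from the plate sample mean at a set confidence after two filtering rounds, in either direction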;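 also: slope of fluorescence scaled to starting intensity during 10 to 20 s after thallium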
hERG protect = hERG rescue from dofetilide block, primary screen, cell-based, CHO-hERG, FluxOR thallium flux, dofetilide IC70 | Voltage-gated inwardly rectifying potassium channel KCNH2 (Homo sapiens), Q12809 | 310,000 compounds, 0.51% hits | dofetilide IC70 present | AID 1511, 2009 | activation (rescue from dofetilide block), less the hit threshold, % at 10 µM;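 active = activation above the mean of controls blocked by dofetilide plus 5 SD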;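 also: thallium influx through hERG after potassium depolarization seen as dye fluorescence rise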
KCNQ1 act = potentiators or activators of KCNQ1 channel, primary screen, cell-based, thallium flux, high-throughput; CHO-K1 KCNQ1, thallium flux FluxOR fluorescence; hits give high values; B-score at 10 µM; 310,000 compounds, 0.35% hits;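 active = fluorescence ratio B-score, a plate-corrected score, at least three library SD, with initial intensity B-score within 5 SD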
Target sequence (P51787 whole entry, looked up): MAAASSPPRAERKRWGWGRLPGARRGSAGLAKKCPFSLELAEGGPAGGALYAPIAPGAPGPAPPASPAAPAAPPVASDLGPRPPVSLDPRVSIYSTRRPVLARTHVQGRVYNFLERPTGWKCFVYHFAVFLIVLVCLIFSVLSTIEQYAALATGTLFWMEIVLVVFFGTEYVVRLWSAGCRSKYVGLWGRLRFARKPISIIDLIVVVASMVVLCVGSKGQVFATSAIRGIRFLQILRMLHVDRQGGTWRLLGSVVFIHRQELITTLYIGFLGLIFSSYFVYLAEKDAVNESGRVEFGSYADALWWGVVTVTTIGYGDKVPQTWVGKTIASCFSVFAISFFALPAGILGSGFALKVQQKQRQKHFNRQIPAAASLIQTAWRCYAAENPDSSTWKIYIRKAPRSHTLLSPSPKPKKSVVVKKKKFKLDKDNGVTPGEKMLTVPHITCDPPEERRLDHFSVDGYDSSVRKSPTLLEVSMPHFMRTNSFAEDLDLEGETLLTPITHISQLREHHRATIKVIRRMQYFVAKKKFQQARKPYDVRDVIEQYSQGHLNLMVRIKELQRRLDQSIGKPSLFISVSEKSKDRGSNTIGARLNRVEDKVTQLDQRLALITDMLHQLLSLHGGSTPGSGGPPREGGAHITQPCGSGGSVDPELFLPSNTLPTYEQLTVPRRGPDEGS
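Test system: CHO-K1 cells stably expressing KCNQ1 / Medium: assay buffer / Also added: depolarizing K+/Tl+ stimulus, K2SO4 and Tl2SO4 each 12.5 mM in 5x stock / Incubation: 90 min dye loading and 20 min compound exposure, both at room temperature / Signal: thallium influx via FluxOR fluorescence, kinetic imaging / Evaluation: B score of baseline-normalized fluorescence ratio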
KCNK9 block = KCNK9 potassium channel inhibitors, primary screen, HEK293 cells, thallium flux | B-score at 10 µM | 310,000 compounds, 1.2% hits | AID 488922, 2010 | Potassium channel subfamily K member 9 (Homo sapiens), Q9NPC2 | FluxOR thallium flux fluorescence; hits give low values;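 active = ratio B-score over 3 SD below the library mean, with starting fluorescence within 5 SD of its mean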;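 also: negative B-score means less thallium flux so channel inhibition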
KCNQ1 inh = inhibitors of human KCNQ1 channel, primary screen, cell-based, thallium flux, high-throughput; 310,000 compounds, 1.3% hits; CHO-K1 KCNQ1, FluxOR thallium flux fluorescence; hits give high values; B-score at 10 µM;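 active = compounds whose thallium flux B-score, printed positive for inhibition, exceeds three library SD while starting fluorescence stays within three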;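 also: channel opened by potassium depolarization with thallium stimulus after 20 min compound exposure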
KCNK3 inh = human KCNK3 channel inhibitors, primary screen, CHO cells, FluxOR thallium flux, B-score. AID 602410, 2012. B-score at 10 µM. FluxOR fluorescence; hits give low values. 340,000 compounds, 0.84% hits. Potassium channel subfamily K member 3 (Homo sapiens), O14649;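 active = B-score under library mean minus 4 SD, starting fluorescence ratio at most library mean plus 5 SD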;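 also: more negative B-score means stronger inhibition of thallium flux through KCNK3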
Of the large screens only hits and unclear results are named; the others gave an inactive call. Compounds with a hit are over-represented: about 4.1% of the library has one in this group of screens.

C/C(=N\NC(=O)c1ccccc1OCCOc1ccccc1)c1ccccc1F	KCNK3 inh -10 (no result: Cl transport mod, hERG protect, KCNQ1 act, KCNK9 block, KCNQ1 inh)
Cc1cc(Cl)c(S(=O)(=O)N/N=C/c2ccc3c(c2)OCO3)c(Cl)c1	KCNQ1 inh 10
CCOC(=O)CC(=O)NC(C)(C)CCCCC(C)(C)NC(=O)CC(=O)OCC	none
O=C(O)CC(NC(=O)c1ccco1)c1ccco1 (centres undefined)	none (no result: Cl transport mod)
O=c1nc(/C=C/c2ccc(-c3ccc(F)cc3)o2)cc(C(F)(F)F)[nH]1	KCNQ1 inh 11 (no result: KCNK3 inh)
C=CCN1C=CC(=C/C=C(/C#N)C(=O)OCC)C=C1	KCNQ1 inh 11
COCC1CCN(C(=O)c2cc(COc3cccc4cnccc34)on2)CC1	none (no result: Cl transport mod)
CCc1ccc(-c2nc(SCC(=O)N3CCOCC3)n[nH]2)cc1	hERG protect 10
CC(OC(=O)/C(C#N)=C/c1ccc(N(C)C)cc1)C(=O)N(C)c1ccccc1 (centres undefined)	KCNQ1 inh 8 (no result: Cl transport mod)
CC[n+]1c(/C=C2/C=C(C)CC(C)(C)C2)sc2ccc(OC)cc21	KCNQ1 inh 10
O=C(N/N=C/c1ccncc1)c1ccc(COc2cccc3cccnc23)cc1	none
CCCCCCCCCCCCCCCC[n+]1cccc2ccccc21	none (no result: hERG protect, KCNQ1 act, KCNK9 block, KCNQ1 inh)
C/C(=N\Nc1nc(C)cc(C)n1)c1ccc(N2CCOCC2)cc1	hERG protect 6.0
CN(CC(=O)OCC(=O)NC1CCCC1)S(=O)(=O)c1ccc(Cl)cc1	none (no result: Cl transport mod, hERG protect, KCNQ1 act, KCNK9 block, KCNQ1 inh)
CC1=C(C(=O)OC(C)C)C(c2ccc(Cl)cc2)n2c(s/c(=C\c3ccc(OCC(=O)O)cc3)c2=O)=N1 (centres undefined)	KCNQ1 inh 7 (no result: Cl transport mod)
CC(=O)NC12CC3CC(C1)CC(C(=O)NCC(=O)Nc1c(C)cc(C)cc1C)(C3)C2	none (no result: Cl transport mod, hERG protect, KCNQ1 act, KCNK9 block, KCNQ1 inh)
O=C(CCNc1ccc(Br)cc1)c1cccc([N+](=O)[O-])c1	none
Cc1ccc(C(=O)Nc2nc(=O)n(C(=O)C3CC3)s2)cc1	hERG protect 5.0 (no result: Cl transport mod)
CC(CC1C(C#N)=C(N)SC(N)=C1C#N)c1ccccc1 (centres undefined)	KCNQ1 inh 7
Cc1ccc(NC(=O)C2CC(O)CN2C(=O)OCc2ccccc2)cc1C (centres undefined)	none (no result: Cl transport mod)
CCOc1ccc(-n2cc(C(=O)c3cc(Cl)ccc3O)cc(C#N)c2=O)cc1	KCNQ1 inh 8
CCN(CCS(=O)(=O)c1ccc(Cl)cc1)C(=O)Nc1ccccc1	none
CN(C)CC(CCC(CN(C)C)C(=O)c1ccccc1)C(=O)c1ccccc1 (centres undefined)	KCNQ1 act 20
O=[N+]([O-])c1ccc(Cl)c(S(=O)(=O)NCCc2ccccn2)c1	none (no result: Cl transport mod, hERG protect, KCNQ1 act, KCNK9 block, KCNQ1 inh)
CC(=O)OCCNc1cc(Sc2nc3ccccc3[nH]2)c2nonc2c1[N+](=O)[O-]	KCNK9 block -8.1, KCNQ1 inh 7
COc1cccc(CNC(=S)Nc2ccc(Cl)cc2C)c1	none (no result: Cl transport mod)
Cc1nnc(NC(=O)C2CCCN(S(=O)(=O)c3ccccc3C(F)(F)F)C2)s1 (centres undefined)	hERG protect 15
Cn1cnnc1Sc1ccc(/C=C(\CC(=O)O)c2nc3ccccc3s2)cc1[N+](=O)[O-]	none
C=CCN1C(=O)/C(=C\c2ccc(OC(=O)c3ccco3)c(OC)c2)SC1=S	none
O=C(CCN1CCCCO1)N1CCCC(Nc2ccc(F)cc2)C1 (centres undefined)	none (no result: Cl transport mod)
CCCCC(C(=O)NC1CCCC1)N(Cc1ccccc1)C(=O)c1snc(C(N)=O)c1N (centres undefined)	KCNQ1 inh 10 (no result: Cl transport mod)
CCCN(CCC)C(=O)c1cc(S(=O)(=O)N2CCCCC2)c[nH]1	none (no result: Cl transport mod)
COc1ccc(CN2CCN(Cc3cccc4nonc34)CC2CCO)c(C)c1C (centres undefined)	hERG protect 5.3 (no result: Cl transport mod)
O=C(NCc1cccnc1)c1ccc(CS(=O)(=O)c2ccc(Cl)cc2)o1	Cl transport mod -5.3
O=C(NC(Cc1ccccc1)C(=O)N1CCN(c2ccccc2O)CC1)c1ccccc1 (centres undefined)	none (no result: Cl transport mod, hERG protect, KCNQ1 act, KCNK9 block, KCNQ1 inh)
CCOC(=O)C1=C(C)Nc2sc(C(=O)c3ccc(OC)cc3)c(N)c2C1c1ccc(C(=O)OC)cc1 (centres undefined)	KCNK9 block -6.73
Cc1cc(C(F)(F)F)n(-c2nc(C(=O)NN)cs2)n1	hERG protect 5.0
CC(=O)c1ccc(N=Nc2ccc(C)cc2)cc1	none
Cc1ccc2nccc(C(=O)N3CCCC(Nc4ccc(C)c(C)c4)C3)c2c1 (centres undefined)	none (no result: Cl transport mod)
COc1ccc(NC(=O)CN2CCN(c3ccccc3C)CC2)cc1	none (no result: Cl transport mod)
COc1ccc(NC(=O)COc2ccc(N(C)S(=O)(=O)c3ccc(Cl)cc3)cc2)cc1OC	KCNQ1 inh 10 (no result: Cl transport mod)
COc1ccc(CNC(=O)c2ccc3c(c2)N(C)C(=O)CS3=O)cc1 (centres undefined)	none (no result: Cl transport mod)
O=Cc1cc(N=Nc2ccccc2Cl)ccc1O	KCNQ1 act 11
O=C(NC(=S)N1CCCCC1CO)c1cccs1 (centres undefined)	none (no result: Cl transport mod, hERG protect, KCNQ1 act, KCNK9 block, KCNQ1 inh)
CCN(CC(=O)Nc1c(F)cccc1F)C(=O)c1ccc(NC(=O)CC2SC(N3CCCC3)=NC2=O)cc1 (centres undefined)	none (no result: Cl transport mod)
CC(=O)c1cccc(N=c2scc(-c3ccc(S(=O)(=O)N4CCOCC4)cc3)n2CCO)c1	KCNQ1 inh 7
C#CCOCCOCCOCCNc1nc(N2CCOCC2)nc(N2CCN(C(=O)[C@H](CO)n3cc([C@@H](N)C(C)C)nn3)CC2)n1	none (no result: Cl transport mod, hERG protect, KCNQ1 act, KCNK9 block, KCNQ1 inh)
O=c1oc2ccccc2cc1-c1csc(Nc2nc3c(F)cccc3s2)n1	KCNK9 block -7.6
COc1ccc2c(c1)C(=NO)c1cc(OC)ccc1-2	none
C=CC(=O)Nc1sc2c(c1C(N)=O)CCCC2	none (no result: Cl transport mod)
COc1ccc(/C=N/NC(=O)c2cc(C(C)(C)C)[nH]n2)cc1COc1ccc(F)cc1F	KCNQ1 inh 6
CCn1c(/C=C/N(C)c2ccccc2)[n+](CC)c2ccc(Cl)cc21	KCNQ1 inh 13 (no result: Cl transport mod)
COc1ccc(/C=N/NC(=O)c2cc(C)oc2C)cc1OCc1ccccc1	KCNK9 block -6.7 (no result: Cl transport mod)
Cc1cc(Nc2ccccc2)n(C(=O)c2ccc(Cl)cc2)n1	KCNK9 block -6.6
O=C(c1cc(F)ccc1F)C1CCCN(C(=O)c2cccs2)C1 (centres undefined)	none
O=C(CN(Cc1ccco1)C(=O)c1cccc(F)c1)Nc1ccccc1C(F)(F)F	none (no result: Cl transport mod, hERG protect, KCNQ1 act, KCNK9 block, KCNQ1 inh)
